Calls of active or inactive are those of the source. The rule behind the calls is not given here.

The values below come from ChEMBL document CHEMBL1146683, “Antiproliferative activity of various flavonoids and related compounds: additive effect of interferon-alpha2b” (Bioorg Med Chem Lett, 2004).

The test system of the first experiment is WISH. In words: In vitro inhibitory activity against the growth of WISH cell derived from human cervical carcinoma was determined; Inactive. The class given is functional, cell-based.
In the case of `O=c1cc(-c2ccccc2)oc2ccc([N+](=O)[O-])cc12`, the inhibition entry is “inactive”. As for `O=C(O)/C=C/c1ccc(O)c(O)c1`, the NA result is “inactive”. On the same count and under the same terms, to `O=c1cc(-c2ccccc2)oc2ccccc12` belongs “inactive”.

The subject of the next experiment is WISH. In words: (§1) In vitro inhibitory activity against the growth of WISH cell derived from human cervical carcinoma was determined. The class given is functional. A digest of the protocol:
(§2)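 WISH cells (HeLa-derived; grown in MEM with 10% FBS, 2 mM L-glutamine and antibiotics), 10,000 per well. Cells exposed 72 h at 37 °C to a concentration series of compound given in DMSO/ethanol (1:10), with controls solvent-matched. Total cell number read colorimetrically as hexosaminidase level. IC50, the molar concentration giving 50% growth inhibition, was taken from dose–response curves.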
In turn, `O=c1cc(-c2ccccc2[N+](=O)[O-])oc2ccc([N+](=O)[O-])cc12` showed an Inhibition of around 70%. Same read-out and setting: to `CCOC(=O)/C=C/c1ccc(O)c(O)c1` [ETHYL CAFFEATE] belongs 50%. `O=c1cc(-c2ccccc2[N+](=O)[O-])oc2ccccc12` yielded an Inhibition of around 70%. Same read-out and setting: to `CCCCOC(=O)/C=C/c1ccc(O)c(O)c1` [BUTYL CAFFEATE] belongs around 70%.

For a further experiment, the system named is WISH. Description: In vitro inhibitory activity against the growth of WISH cell derived from human cervical carcinoma was determined; slight reduction in cell growth. The class given is functional, cell-based.
`O=C1CC(c2ccccc2)Oc2ccccc21` (stereo not drawn): the inhibition entry was “Weak activity”.

The test system of another experiment is WISH. Description: In vitro inhibitory activity against the growth of WISH cell derived from human cervical carcinoma was determined; slight effect. The class given is functional, cell-based.
As for `O=c1cc(-c2ccc(O)cc2)oc2cc(O)cc(O)c12`, the inhibition result was “Weak activity”. For the compound `O=c1cc(-c2ccccc2)oc2ccc3ccccc3c12`, the inhibition result is “Weak activity”. The same measure, in the same setting: the value for `O=c1c(O)c(-c2ccc(O)c(O)c2)oc2cc(O)cc(O)c12` was “Weak activity”; that for `O=c1cc(-c2ccccc2)oc2cc(O)cc(O)c12` was “Weak activity”.

On to `COc1cc(OC)c2c(=O)cc(-c3ccccc3)oc2c1`, for which the inhibition result is reported as “slight effect”. As to `O=C(O)/C=C/c1ccccc1`, the inhibition entry is reported as “slight effect”. On the same count and under the same terms, the value for `O=c1cc(-c2ccccc2)oc2c1ccc1ccccc12` was “Weak activity”.

A further experiment concerns WISH. The experiment is described as §1. Type of experiment: functional, cell-based. In outline: as §2
`O=c1cc(-c2ccccc2[N+](=O)[O-])oc2ccc([N+](=O)[O-])cc12` had an IC50 of around 3000 nM. Same read-out and setting: the value for `O=c1cc(-c2ccccc2[N+](=O)[O-])oc2ccccc12` was around 3000 nM; that for `CCCCOC(=O)/C=C/c1ccc(O)c(O)c1` [BUTYL CAFFEATE] was around 3000 nM.
